System: HEK-293T
Assay: Multiplex assay against HEK293T;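 for Population Tubulin-Different-Phenotype (%): share of the cells with healthy nuclei that show this phenotype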
Format: toxicity, cell-based
Conditions: human
In short: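 At seeding, live cells were stained with Hoechst33342, BioTracker Green Microtubule Cytoskeleton Dye, MitoTracker Red and Annexin V Alexa Fluor 680. After compound addition they were imaged on a CQ1 microscope at 37°C and 5% CO2, and CellPathfinder machine-learning gating sorted them into Hoechst high-intensity objects or normal cells, with normal cells further split into healthy, pyknosed or fragmented nuclei and pyknosed cells into mitotic or apoptotic. Tubulin, mitochondrial-mass and membrane-permeability phenotypes are given as per cents of cells with healthy nuclei.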

[1] = 12 h, 1 µM, compound concentration 1 uM, replicate 1
[2] = 12 h, 1 µM, compound concentration 1 uM, replicate 2
[3] = 12 h, 10 µM, compound concentration 10 uM, replicate 1
[4] = 12 h, 10 µM, compound concentration 10 uM, replicate 2
[5] = 24 h, 1 µM, compound concentration 1 uM, replicate 1
[6] = 24 h, 1 µM, compound concentration 1 uM, replicate 2
[7] = 24 h, 10 µM, compound concentration 10 uM, replicate 1
[8] = 24 h, 10 µM, compound concentration 10 uM, replicate 2
[9] = 48 h, 1 µM, compound concentration 1 uM, replicate 1
[10] = 48 h, 1 µM, compound concentration 1 uM, replicate 2
[11] = 48 h, 10 µM, compound concentration 10 uM, replicate 1
[12] = 48 h, 10 µM, compound concentration 10 uM, replicate 2

With `CCc1cccc(CC)c1NC(=O)c1nn(C)c2c1CCc1cnc(Nc3ccc(C(=O)NC4CCN(C)CC4)cc3OC(F)(F)F)nc1-2` as the molecule, how does the “Population Apoptotic (%)” value [1] read?
Its value is 66%.

And the “Population Fragmented Nuclei (%)” value [1]?
Its value is 8%.

And the “Population Healthy Nuclei (%)” value [1]?
The value was 46%.

And the “Population Hoechst High Intensity Objects (%)” value [1]?
Its value is 11%.

What about the “Population Membrane Permeable-Phenotype (%)” value [1] of the same molecule?
Its value is 3%.

And the “Population Mitochondria Different-Phenotype (%)” value [1]?
Its value is 93%.

What about the “Population Mitotic Cells (%)” value [1] of the same molecule?
The value was 33%.

What about the “Population Normal (%)” value [1] of the same molecule?
The value was 88%.

What about the “Population Pyknosed Nuclei (%)” value [1] of the same molecule?
The value was 45%.

And the “Population Tubulin-Different-Phenotype (%)” value [1]?
Its value is 68%.

And the “Total Cell Count” value [1]?
Its value is 312.

And the “Population Apoptotic (%)” value [2]?
The value was 28%.

What about the “Population Fragmented Nuclei (%)” value [2] of the same molecule?
Its value is 4%.

What about the “Population Healthy Nuclei (%)” value [2] of the same molecule?
Its value is 39%.

And the “Population Hoechst High Intensity Objects (%)” value [2]?
Its value is 4%.

What about the “Population Membrane Permeable-Phenotype (%)” value [2] of the same molecule?
The value was 2%.

What about the “Population Mitochondria Different-Phenotype (%)” value [2] of the same molecule?
Its value is 57%.

And the “Population Mitotic Cells (%)” value [2]?
The value was 71%.

And the “Population Normal (%)” value [2]?
The value was 95%.

And the “Population Pyknosed Nuclei (%)” value [2]?
Its value is 56%.

And the “Population Tubulin-Different-Phenotype (%)” value [2]?
Its value is 62%.

And the “Total Cell Count” value [2]?
The value was 251.

What about the “Population Apoptotic (%)” value [3] of the same molecule?
The value was 80%.

And the “Population Fragmented Nuclei (%)” value [3]?
Its value is 11%.

And the “Population Healthy Nuclei (%)” value [3]?
The value was 31%.

And the “Population Hoechst High Intensity Objects (%)” value [3]?
The value was 11%.

And the “Population Membrane Permeable-Phenotype (%)” value [3]?
Its value is 0%.

And the “Population Mitochondria Different-Phenotype (%)” value [3]?
Its value is 98%.

What about the “Population Mitotic Cells (%)” value [3] of the same molecule?
The value was 19%.

What about the “Population Normal (%)” value [3] of the same molecule?
The value was 88%.

And the “Population Pyknosed Nuclei (%)” value [3]?
Its value is 57%.

What about the “Population Tubulin-Different-Phenotype (%)” value [3] of the same molecule?
Its value is 98%.

What about the “Total Cell Count” value [3] of the same molecule?
Its value is 300.

And the “Population Apoptotic (%)” value [4]?
The value was 73%.

And the “Population Fragmented Nuclei (%)” value [4]?
The value was 4%.

And the “Population Healthy Nuclei (%)” value [4]?
Its value is 16%.

And the “Population Hoechst High Intensity Objects (%)” value [4]?
Its value is 7%.

And the “Population Membrane Permeable-Phenotype (%)” value [4]?
Its value is 4%.

What about the “Population Mitochondria Different-Phenotype (%)” value [4] of the same molecule?
The value was 86%.

And the “Population Mitotic Cells (%)” value [4]?
Its value is 26%.

And the “Population Normal (%)” value [4]?
The value was 92%.

What about the “Population Pyknosed Nuclei (%)” value [4] of the same molecule?
The value was 78%.

What about the “Population Tubulin-Different-Phenotype (%)” value [4] of the same molecule?
The value was 86%.

What about the “Total Cell Count” value [4] of the same molecule?
Its value is 152.

And the “Population Apoptotic (%)” value [5]?
The value was 63%.

What about the “Population Fragmented Nuclei (%)” value [5] of the same molecule?
Its value is 10%.

What about the “Population Healthy Nuclei (%)” value [5] of the same molecule?
Its value is 53%.

And the “Population Hoechst High Intensity Objects (%)” value [5]?
The value was 10%.

And the “Population Membrane Permeable-Phenotype (%)” value [5]?
The value was 1%.

And the “Population Mitochondria Different-Phenotype (%)” value [5]?
Its value is 84%.

And the “Population Mitotic Cells (%)” value [5]?
The value was 36%.

And the “Population Normal (%)” value [5]?
The value was 89%.

And the “Population Pyknosed Nuclei (%)” value [5]?
Its value is 36%.

And the “Population Tubulin-Different-Phenotype (%)” value [5]?
The value was 56%.

What about the “Total Cell Count” value [5] of the same molecule?
The value was 342.

What about the “Population Apoptotic (%)” value [6] of the same molecule?
The value was 25%.

And the “Population Fragmented Nuclei (%)” value [6]?
The value was 2%.

What about the “Population Healthy Nuclei (%)” value [6] of the same molecule?
Its value is 59%.

And the “Population Hoechst High Intensity Objects (%)” value [6]?
The value was 4%.

What about the “Population Membrane Permeable-Phenotype (%)” value [6] of the same molecule?
The value was 3%.

And the “Population Mitochondria Different-Phenotype (%)” value [6]?
The value was 52%.

What about the “Population Mitotic Cells (%)” value [6] of the same molecule?
Its value is 74%.

What about the “Population Normal (%)” value [6] of the same molecule?
The value was 95%.

And the “Population Pyknosed Nuclei (%)” value [6]?
Its value is 38%.

What about the “Population Tubulin-Different-Phenotype (%)” value [6] of the same molecule?
Its value is 55%.

What about the “Total Cell Count” value [6] of the same molecule?
Its value is 287.

What about the “Population Apoptotic (%)” value [7] of the same molecule?
The value was 74%.

What about the “Population Fragmented Nuclei (%)” value [7] of the same molecule?
The value was 12%.

And the “Population Healthy Nuclei (%)” value [7]?
The value was 42%.

And the “Population Hoechst High Intensity Objects (%)” value [7]?
Its value is 10%.

And the “Population Membrane Permeable-Phenotype (%)” value [7]?
The value was 4%.

And the “Population Mitochondria Different-Phenotype (%)” value [7]?
The value was 98%.

And the “Population Mitotic Cells (%)” value [7]?
Its value is 25%.

And the “Population Normal (%)” value [7]?
The value was 89%.

What about the “Population Pyknosed Nuclei (%)” value [7] of the same molecule?
Its value is 45%.

And the “Population Tubulin-Different-Phenotype (%)” value [7]?
The value was 98%.

What about the “Total Cell Count” value [7] of the same molecule?
Its value is 342.

And the “Population Apoptotic (%)” value [8]?
The value was 93%.

What about the “Population Fragmented Nuclei (%)” value [8] of the same molecule?
The value was 6%.

What about the “Population Healthy Nuclei (%)” value [8] of the same molecule?
Its value is 32%.

And the “Population Hoechst High Intensity Objects (%)” value [8]?
The value was 5%.

What about the “Population Membrane Permeable-Phenotype (%)” value [8] of the same molecule?
The value was 0%.

What about the “Population Mitochondria Different-Phenotype (%)” value [8] of the same molecule?
The value was 93%.

What about the “Population Mitotic Cells (%)” value [8] of the same molecule?
Its value is 6%.

What about the “Population Normal (%)” value [8] of the same molecule?
The value was 94%.

And the “Population Pyknosed Nuclei (%)” value [8]?
Its value is 61%.

What about the “Population Tubulin-Different-Phenotype (%)” value [8] of the same molecule?
The value was 91%.

And the “Total Cell Count” value [8]?
The value was 158.

And the “Population Apoptotic (%)” value [9]?
The value was 43%.

And the “Population Fragmented Nuclei (%)” value [9]?
Its value is 14%.

What about the “Population Healthy Nuclei (%)” value [9] of the same molecule?
Its value is 59%.

And the “Population Hoechst High Intensity Objects (%)” value [9]?
The value was 12%.

What about the “Population Membrane Permeable-Phenotype (%)” value [9] of the same molecule?
The value was 0%.

What about the “Population Mitochondria Different-Phenotype (%)” value [9] of the same molecule?
The value was 57%.

What about the “Population Mitotic Cells (%)” value [9] of the same molecule?
The value was 56%.

What about the “Population Normal (%)” value [9] of the same molecule?
The value was 87%.

What about the “Population Pyknosed Nuclei (%)” value [9] of the same molecule?
Its value is 26%.

And the “Population Tubulin-Different-Phenotype (%)” value [9]?
The value was 46%.

What about the “Total Cell Count” value [9] of the same molecule?
The value was 417.

And the “Population Apoptotic (%)” value [10]?
Its value is 27%.

What about the “Population Fragmented Nuclei (%)” value [10] of the same molecule?
The value was 7%.

And the “Population Healthy Nuclei (%)” value [10]?
The value was 69%.

And the “Population Hoechst High Intensity Objects (%)” value [10]?
Its value is 3%.

And the “Population Membrane Permeable-Phenotype (%)” value [10]?
The value was 2%.

What about the “Population Mitochondria Different-Phenotype (%)” value [10] of the same molecule?
Its value is 32%.

What about the “Population Mitotic Cells (%)” value [10] of the same molecule?
The value was 72%.

What about the “Population Normal (%)” value [10] of the same molecule?
Its value is 96%.

And the “Population Pyknosed Nuclei (%)” value [10]?
The value was 23%.

And the “Population Tubulin-Different-Phenotype (%)” value [10]?
Its value is 43%.

And the “Total Cell Count” value [10]?
Its value is 410.

What about the “Population Apoptotic (%)” value [11] of the same molecule?
Its value is 84%.

What about the “Population Fragmented Nuclei (%)” value [11] of the same molecule?
Its value is 14%.

And the “Population Healthy Nuclei (%)” value [11]?
The value was 52%.

And the “Population Membrane Permeable-Phenotype (%)” value [11]?
Its value is 3%.

What about the “Population Mitochondria Different-Phenotype (%)” value [11] of the same molecule?
Its value is 94%.

What about the “Population Mitotic Cells (%)” value [11] of the same molecule?
Its value is 15%.

And the “Population Pyknosed Nuclei (%)” value [11]?
Its value is 32%.

What about the “Population Tubulin-Different-Phenotype (%)” value [11] of the same molecule?
The value was 88%.

What about the “Total Cell Count” value [11] of the same molecule?
Its value is 339.

What about the “Population Apoptotic (%)” value [12] of the same molecule?
Its value is 91%.

What about the “Population Fragmented Nuclei (%)” value [12] of the same molecule?
Its value is 8%.

What about the “Population Healthy Nuclei (%)” value [12] of the same molecule?
Its value is 38%.

What about the “Population Hoechst High Intensity Objects (%)” value [12] of the same molecule?
Its value is 13%.

And the “Population Membrane Permeable-Phenotype (%)” value [12]?
The value was 6%.

What about the “Population Mitochondria Different-Phenotype (%)” value [12] of the same molecule?
Its value is 93%.

What about the “Population Mitotic Cells (%)” value [12] of the same molecule?
Its value is 8%.

And the “Population Normal (%)” value [12]?
The value was 86%.

What about the “Population Pyknosed Nuclei (%)” value [12] of the same molecule?
The value was 52%.

And the “Population Tubulin-Different-Phenotype (%)” value [12]?
The value was 86%.

What about the “Total Cell Count” value [12] of the same molecule?
The value was 173.

— ChEMBL document CHEMBL4689842, “EUbOPEN Chemogenomics Library wave 1” (2021)
